Source: ChEMBL document CHEMBL1142699 (J Med Chem, 2005)
Numbered stars: 1 amine (or outer) side, 2 acyl side, 3 side chain; on linkers, the order of the positions; unused ones are H or OH. Square brackets hold non-standard residues; d marks the D form. Peptide text beside a SMILES is read from it. X1 = N[C@@H](Cc1ccccc1)CN(CC(=O)[*:2])[*:1]; Phe(4-F) = N[C@@H](Cc1ccc(F)cc1)C(=O)O

Tests used:
[1] = biological target: Nociceptin receptor (Cavia porcellus) (UniProt P47748); test: Maximal inhibition of electrically evoked contraction of guinea pig ileum; type: functional, tissue-based
Nociceptin receptor (Cavia porcellus), sequence (P47748 whole entry): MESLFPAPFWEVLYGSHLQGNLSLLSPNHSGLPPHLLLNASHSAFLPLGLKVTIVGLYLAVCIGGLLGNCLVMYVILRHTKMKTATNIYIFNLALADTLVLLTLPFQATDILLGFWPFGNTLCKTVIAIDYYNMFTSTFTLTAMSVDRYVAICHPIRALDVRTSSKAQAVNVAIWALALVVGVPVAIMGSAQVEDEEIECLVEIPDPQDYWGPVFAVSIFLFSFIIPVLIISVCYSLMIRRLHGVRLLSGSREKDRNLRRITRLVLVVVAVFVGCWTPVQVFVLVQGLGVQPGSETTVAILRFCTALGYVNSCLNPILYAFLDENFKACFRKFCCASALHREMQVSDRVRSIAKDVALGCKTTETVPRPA

[2] = biological target: Nociceptin receptor (Mus musculus) (UniProt P35377); test: Maximal inhibition of electrically evoked contraction of mouse vas deferens; type: functional, tissue-based
Nociceptin receptor (Mus musculus), sequence (P35377 whole entry): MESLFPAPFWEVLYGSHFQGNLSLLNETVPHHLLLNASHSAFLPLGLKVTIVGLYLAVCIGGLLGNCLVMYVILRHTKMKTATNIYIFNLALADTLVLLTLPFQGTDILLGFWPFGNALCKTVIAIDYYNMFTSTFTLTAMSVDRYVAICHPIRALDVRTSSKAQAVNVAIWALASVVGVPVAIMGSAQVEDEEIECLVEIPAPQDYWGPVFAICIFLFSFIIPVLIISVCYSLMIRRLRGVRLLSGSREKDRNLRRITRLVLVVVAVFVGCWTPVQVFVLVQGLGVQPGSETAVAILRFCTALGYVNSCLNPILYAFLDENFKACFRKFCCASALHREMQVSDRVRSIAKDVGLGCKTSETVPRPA

[3] = biological target: Nociceptin receptor (Cavia porcellus) (UniProt P47748); test: Maximal inhibition of electrically evoked contraction of guinea pig ileum; Effect evident only in some tissues; type: functional, tissue-based; settings: filed as agonist
[4] = biological target: Nociceptin receptor (Cavia porcellus) (UniProt P47748); test: Inhibition of electrically evoked contraction of guinea pig ileum; Effect evident only in some tissues; type: functional, tissue-based; settings: filed as agonist
[5] = biological target: Nociceptin receptor (Mus musculus) (UniProt P35377); test: Maximal inhibition of electrically evoked contraction of mouse vas deferens; Effect evident only in some tissues; type: functional; settings: filed as agonist
[6] = biological target: Nociceptin receptor (Mus musculus) (UniProt P35377); test: Antagonistic potency against N/OFQ in electrically evoked contraction of mouse vas deferens at 1 uM; type: functional, tissue-based
How it was run: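 Male Swiss mice (25-30 g). Vas deferens in 5 mL baths of Mg2+-free Krebs at 33 °C, 0.3 g tension, field-stimulated with supramaximal 1 ms pulses at 0.05 Hz, isotonic recording.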

[7] = biological target: Nociceptin receptor (Cavia porcellus) (UniProt P47748); test: Antagonistic potency against N/OFQ in electrically evoked contractions of guinea pig ileum at 1 uM; type: functional, tissue-based
[8] = biological target: Nociceptin receptor (Mus musculus) (UniProt P35377); test: Inhibition of electrically evoked contraction of mouse vas deferens; Effect evident only in some tissues; type: functional; settings: filed as agonist
[9] = biological target: T1, Nociceptin receptor (Homo sapiens, UniProt P41146); test: Inhibition of forskolin stimulated cAMP levels in CHO cells expressing the human NOP receptor (CHOhNOP)
T1 sequence (P41146 whole entry): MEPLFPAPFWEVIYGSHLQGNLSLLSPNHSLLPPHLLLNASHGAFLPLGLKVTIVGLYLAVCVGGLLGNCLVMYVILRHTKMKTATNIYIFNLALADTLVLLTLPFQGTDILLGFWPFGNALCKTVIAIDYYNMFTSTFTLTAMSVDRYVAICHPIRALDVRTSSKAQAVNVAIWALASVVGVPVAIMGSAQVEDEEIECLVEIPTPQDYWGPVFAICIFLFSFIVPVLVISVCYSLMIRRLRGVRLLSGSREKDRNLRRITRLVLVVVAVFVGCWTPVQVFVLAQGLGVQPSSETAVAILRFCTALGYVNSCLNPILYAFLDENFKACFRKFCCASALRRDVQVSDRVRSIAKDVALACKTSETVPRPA

[10] = biological target: T1, Nociceptin receptor; test: Agonist potency against GTPgammaS binding in CHO cell membranes expressing the human NOP receptor (CHOhNOP)
[11] = biological target: T1, Nociceptin receptor; test: Receptor binding affinity for recombinant human N/OFQ peptide receptor (NOP) expressed in chinese hamster ovary cells; type: cell-based, CHO
[12] = biological target: Nociceptin receptor (Mus musculus, UniProt P35377); test: Inhibition of electrically evoked contraction of mouse vas deferens; type: functional
Nociceptin receptor (Mus musculus, UniProt P35377), sequence (P35377 whole entry): as the sequence (P35377 whole entry) above
How it was run: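 Vas deferens from male Swiss mice (25-30 g), in Mg2+-free Krebs at 33 °C under 0.3 g resting tension. Field-stimulated with 1 ms supramaximal pulses at 0.05 Hz; twitches recorded isotonically. After ~1 h equilibration, cumulative concentration-response curves in 0.5 log steps. […] 5-8 experiments.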

[13] = biological target: Nociceptin receptor (Cavia porcellus, UniProt P47748); test: Inhibition of electrically evoked contraction of guinea pig ileum; type: functional, tissue-based
Nociceptin receptor (Cavia porcellus, UniProt P47748), sequence (P47748 whole entry): as the sequence (P47748 whole entry) above
How it was run: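 Guinea pig ileum from albino animals (250-300 g), in Krebs at 37 °C under 0.3 g resting tension. Field-stimulated with 1 ms supramaximal pulses at 0.05 Hz; twitches recorded isotonically. After ~1 h equilibration, cumulative concentration-response curves in 0.5 log steps. […] 5-8 experiments.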

## C[C@H](NC(=O)CNC(=O)[C@@H](NC(=O)[C@H](Cc1ccc(F)cc1)NC(=O)CNC(=O)CNC(=O)[C@@H](N)Cc1ccccc1)[C@@H](C)O)C(=O)N[C@@H](CCCN=C(N)N)C(=O)N[C@@H](CCCCN)C(=O)N[C@@H](CO)C(=O)N[C@@H](C)C(=O)N[C@@H](CCCN=C(N)N)C(=O)N[C@@H](CCCCN)C(=O)N[C@@H](CCCN=C(N)N)C(=O)N[C@@H](CCCCN)C(=O)N[C@@H](CC(N)=O)C(=O)N[C@@H](CCC(=O)N(N)N)C(=O)NN
[1]
  Emax: 55%
[2]
  Emax: 94%

## CC(C)C[C@H](NC(=O)[C@H](CCCCN)NC(=O)[C@H](CCCN=C(N)N)NC(=O)[C@H](C)NC(=O)[C@H](CO)NC(=O)[C@H](CCCCN)NC(=O)[C@H](CCCN=C(N)N)NC(=O)[C@H](C)NC(=O)CNC(=O)[C@@H](NC(=O)[C@H](Cc1ccc(F)cc1)NC(=O)CNC(=O)CNC(=O)CNCc1ccccc1)[C@@H](C)O)C(=O)N[C@@H](C)C(=O)N[C@@H](CC(N)=O)C(=O)N[C@@H](CCC(N)=O)C(N)=O
[3]
  Emax: Agonist
[4]
  Log EC50: Agonist
[5]
  Emax: Agonist
[6]
  pKb: 6.61
[7]
  pKb: 7.16
[8]
  Activity: Agonist

## C[C@H](NC(=O)CNC(=O)[C@@H](NC(=O)[C@H](Cc1ccccc1)NC(=O)CNC(=O)CNC(=O)[C@@H](N)Cc1ccccc1)[C@@H](C)O)C(=O)N[C@@H](CCCN=C(N)N)C(=O)N[C@@H](CCCCN)C(=O)N[C@@H](CO)C(=O)N[C@@H](C)C(=O)N[C@@H](CCCN=C(N)N)C(=O)N[C@@H](CCCCN)C(=O)N[C@@H](CCCN=C(N)N)C(=O)N[C@@H](CCCCN)C(=O)N[C@@H](CC(N)=O)C(=O)N[C@@H](CCC(=O)N(N)N)C(=O)NN
[1]
  Emax: 52%
[2]
  Emax: 95%

## C[C@H](NC(=O)CNC(=O)[C@@H](NC(=O)[C@H](Cc1ccccc1)NC(=O)CNC(=O)CNC[C@@H](N)Cc1ccccc1)[C@@H](C)O)C(=O)N[C@@H](CCCN=C(N)N)C(=O)N[C@@H](CCCCN)C(=O)N[C@@H](CO)C(=O)N[C@@H](C)C(=O)N[C@@H](CCCN=C(N)N)C(=O)N[C@@H](CCCCN)C(=O)N[C@@H](CCCN=C(N)N)C(=O)N[C@@H](CCCCN)C(=O)N[C@@H](CC(N)=O)C(=O)N[C@@H](CCC(N)=O)C(N)=O (H-[X1]GFTGARKSARKRKNQ-NH2)
[9]
  EC50: 240 pM
[10]
  EC50: 933 pM
[11]
  Ki: 31.6 pM

## CC(C)C[C@H](NC(=O)[C@H](CCCCN)NC(=O)[C@H](CCCN=C(N)N)NC(=O)[C@H](C)NC(=O)[C@H](CO)NC(=O)[C@H](CCCCN)NC(=O)[C@H](CCCN=C(N)N)NC(=O)[C@H](C)NC(=O)CNC(=O)[C@@H](NC(=O)[C@H](Cc1ccccc1)NC(=O)CNC(=O)CNC(=O)[C@@H](N)Cc1ccccc1)[C@@H](C)O)C(=O)N[C@@H](C)C(=O)N[C@@H](CC(N)=O)C(=O)N[C@@H](CCC(N)=O)C(=O)O [NOCICEPTIN]
[12]
  EC50: 5370 pM
[13]
  EC50: 5250 pM

## CC(C)C[C@H](NC(=O)[C@H](CCCCN)NC(=O)[C@H](CCCN=C(N)N)NC(=O)[C@H](C)NC(=O)[C@H](CO)NC(=O)[C@H](CCCCN)NC(=O)[C@H](CCCN=C(N)N)NC(=O)[C@H](C)NC(=O)CNC(=O)[C@@H](NC(=O)[C@H](Cc1ccc(F)cc1)NC(=O)CNC(=O)CNC(=O)[C@@H](N)Cc1ccccc1)[C@@H](C)O)C(=O)N[C@@H](C)C(=O)N[C@@H](CC(N)=O)C(=O)N[C@@H](CCC(N)=O)C(N)=O
[1]
  Emax: 56%
[12]
  EC50: 2570 pM
[13]
  EC50: 1860 pM
[2]
  Emax: 92%

## CC(C)C[C@H](NC(=O)[C@H](CCCCN)NC(=O)[C@H](CCCN=C(N)N)NC(=O)[C@H](C)NC(=O)[C@H](CO)NC(=O)[C@H](CCCCN)NC(=O)[C@H](CCCN=C(N)N)NC(=O)[C@H](C)NC(=O)CNC(=O)[C@@H](NC(=O)[C@H](Cc1ccc(F)cc1)NC(=O)CNC(=O)CNC[C@@H](N)Cc1ccccc1)[C@@H](C)O)C(=O)N[C@@H](C)C(=O)N[C@@H](CC(N)=O)C(=O)N[C@@H](CCC(N)=O)C(N)=O (H-[X1]G[Phe(4-F)]TGARKSARKLANQ-NH2)
[3]
  Emax: Agonist
[4]
  Log EC50: Agonist
[5]
  Emax: Agonist
[9]
  EC50: 479 pM
[6]
  pKb: 7.9
[10]
  EC50: 813 pM
[7]
  pKb: 8.32
[11]
  Ki: 47.9 pM
[8]
  Activity: Agonist

## C[C@H](NC(=O)CNC(=O)[C@@H](NC(=O)[C@H](Cc1ccc(F)cc1)NC(=O)CNC(=O)CNC(=O)[C@@H](N)Cc1ccccc1)[C@@H](C)O)C(=O)N[C@@H](CCCNC(=N)N)C(=O)N[C@@H](CCCCN)C(=O)N[C@@H](CO)C(=O)N[C@@H](C)C(=O)N[C@@H](CCCNC(=N)N)C(=O)N[C@@H](CCCCN)C(=O)N[C@@H](CCCNC(=N)N)C(=O)N[C@@H](CCCCN)C(=O)N[C@@H](CC(N)=O)C(=O)N[C@@H](CCC(N)=O)C(N)=O
[12]
  EC50: 437 pM
[11]
  Ki: 4.79 pM
[13]
  EC50: 1050 pM
